# Screens: PubChem BioAssay, several laboratories
# A selection: hits, their analogues and other compounds. The true share with any hit is near 3.1%.
# ATG4B inh: ATG4B (human) cysteine protease inhibition | 340,000 tested, 0.51% active | ATG4B cleavage of LC3-PLA2, NBD-HPC fluorescence, 1 h | Q9Y4P1 | inhibition, % at 8.33 µM; in the data active means inhibition above about 40%
# UHRF1 binding: UHRF1 methyl-DNA binding inhibition; inhibition, % at 4.4 µM; 370,000 tested, 0.75% active; Q96T88; UHRF1 binding to methylated oligo, TR-FRET; in the data active means inhibition above about 21%;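 further: UHRF1 SRA domain binding a hemimethylated CpG hairpin DNA probe; 0% = median of test compound wells and 100% = reference inhibitor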
# MBD2 inh: inhibitors of human MBD2 binding to methylated oligonucleotide; AID 686964; inhibition, % at 4.4 µM; TR-FRET; 370,000 tested, 0.31% active; in the data active means inhibition above about 13%
# Target sequence (Q9UBB5 whole entry, looked up): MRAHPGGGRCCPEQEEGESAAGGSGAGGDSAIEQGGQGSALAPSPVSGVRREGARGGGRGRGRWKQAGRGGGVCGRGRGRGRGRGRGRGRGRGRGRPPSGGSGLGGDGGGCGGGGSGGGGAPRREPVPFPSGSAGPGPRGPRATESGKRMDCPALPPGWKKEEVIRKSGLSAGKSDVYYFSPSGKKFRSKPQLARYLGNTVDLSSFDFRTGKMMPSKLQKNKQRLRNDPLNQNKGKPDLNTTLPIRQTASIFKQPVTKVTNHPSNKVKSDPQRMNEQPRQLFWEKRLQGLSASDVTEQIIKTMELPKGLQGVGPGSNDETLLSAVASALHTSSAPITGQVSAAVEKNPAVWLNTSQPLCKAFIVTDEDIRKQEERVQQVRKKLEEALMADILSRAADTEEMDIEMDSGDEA
# LEDGF integ inh: blocks HIV-1 LEDGF/p75-dependent DNA integration. TR-FRET IN-LEDGF/p75 DNA integration, Eu/Cy5. inhibition, % at 3.7 µM. 370,000 tested, 0.64% active. AID 743269;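 active means inhibition above the screen-wide mean plus 3 SD, cut at about 13% in these data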;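 further: signal is the Cy5 over europium emission ratio at 671 and 618 nm; 0% = plate median of compound wells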
# CSN inh: inhibitors of human CSN-mediated cullin deneddylation; Q92905; Purified CSN, SCF-Nedd8-OG deneddylation, fluorescence polarization; inhibition, % at 12.5 µM; 360,000 tested, 0.38% active;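 active means pattern-corrected inhibition above about 35%, with an unprinted fluorescence ratio check between 0.5 and 1.5, limit read from the data, passing the limit was not always enough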;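 further: 0% = enzyme with substrate and 100% = substrate without enzyme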
#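 Material: human Csn5 produced in HEK293T cells; Input: enzyme 0.24 nM; Reagent: SCFSkp2-Nedd8OG substrate at 10 nM final; Dosing: 12.5 µM compound; Incubation: 90 min reaction at room temperature; Detection: fluorescence polarization of the substrate; Evaluation: % inhibition of substrate cleavage by Csn5; Control set: substrate-only high control, full reaction low control.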
# rCAG binder: binds r(CAG) RNA repeats. 370,000 tested, 1.3% active. inhibition, % at 3 µM. r(CAG) RNA repeat, TO-PRO-1 dye displacement fluorescence. AID 651821;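 active means inhibition above the plate cutoff, the mean of all test compounds on that plate plus 3 SD, cut at about 35% in these data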;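 further: 0% = DMSO alone and 100% = 100 µM mitoxantrone as full dye displacement; higher means more dye released from RNA so lower well fluorescence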
# Active calls of the source: *; x = no result given.
SMILES,ATG4B inh,UHRF1 binding,MBD2 inh,LEDGF integ inh,CSN inh,rCAG binder
CC(=O)c1ccc(NC(=O)c2noc3c2CCC3)cc1,1,3,0,0,9,1
Cc1cc(C)cc(N(CC(=O)NC2CCC(C)CC2)S(=O)(=O)c2ccccc2)c1 (stereo unspecified),x,2,1,-2,x,2
CC[C@H](CCCc1ccc(OC)cc1)CCC(=O)N1CCOCC1,x,0,-1,-2,x,0
COC(=O)CCCCC1SCC2NC(=O)NC21O (stereo unspecified),-8,-1,0,41*,-2,1
COc1cc(/C=C(\C(=O)O)c2ccc(S(=O)(=O)N3CCCC3)s2)cc(OC)c1,-7,1,2,-1,8,26
COC(=O)c1ccc2nc(-c3ccc(OC)c(OC)c3)c(Cc3ccccc3OC)n2c1,x,23*,8,-4,4,9
CCCc1cc(=O)[nH]c(SCc2ccc(Cl)cc2)n1,9,0,-1,0,0,8
C[C@@H]1C[C@H]2[C@@H](C)C(=O)N3[C@H](c4ccccc4)[C@H](C)C[C@H]3[C@@H](C)C(=O)N2[C@@H]1c1ccccc1,x,1,3,-1,x,9
COC(=O)[C@H]1C[C@@]2(C)c3ccccc3N(S(=O)(=O)c3ccccc3)[C@H]2N1C(=O)CNC1CCCCC1,x,0,0,-1,x,2
COc1ccc(CCNCC2C(Oc3ccc(Cl)cc3)C(=O)N2c2ccccc2C)cc1OC (stereo unspecified),-7,23*,10,-4,-2,-4
Cc1ccccc1NC(=O)CSc1nc(O)cc(=O)n1C,-4,0,1,2,0,11
O=C(NC1CCCC1)c1ccc(COc2ccccc2)o1,x,3,8,-4,x,3
O=C(NCCc1ccccc1Cl)C1CCC(=O)N(Cc2ccc(Cl)cc2)C1 (stereo unspecified),2,1,-3,1,-2,-7
O=C(CSc1nc(-c2ccccc2Cl)ns1)c1ccc(Cl)cc1,-3,32*,3,2,-1,8
Fc1cc(F)c(CSc2nnc(-c3cccnc3)n2Cc2ccccc2)cc1F,x,-2,1,7,x,2
COc1ccc(NC(=O)C2CCN(C(=O)c3ccco3)CC2)c(OC)c1,6,0,2,-3,-5,0
CC1=CC(c2ccccc2)n2nc(N3C(=O)c4ccccc4C3=O)nc2N1 (stereo unspecified),-5,-3,-5,-2,3,10
CN1CCN(c2nc(-c3cccc([N+](=O)[O-])c3)nc3ccccc23)CC1,-1,2,6,-4,44*,-3
CCOc1ccc(-n2c(SCC(=O)Nc3ccc(S(=O)(=O)Nc4cc(C)nc(C)n4)cc3)nnc2-c2ccncc2)cc1,x,1,6,3,x,20
O=C(NCCN1CCCCC1)Nc1ccccc1F,7,-1,-2,-2,-4,1
COc1ccc(CC(=O)Oc2ccc(C)cc2Br)cc1OC,1,1,2,14*,-2,-9
COCCNC(=O)C1CCCN(C(=O)c2cc(C(C)(C)C)nn2C)CC1 (stereo unspecified),x,25*,2,-2,-4,1
COC(=O)c1cccc(COC(=O)c2cccnc2SC)c1,7,34*,2,-3,2,-1
CCOC(=O)c1c(NC(=O)COC(=O)c2ccc(NC(=O)CC#N)cc2)sc(C(=O)NC)c1C,1,1,5,-10,40*,22
O=C(c1cc(Cl)ccc1F)N1CCCC(c2nc(-c3cccs3)no2)C1 (stereo unspecified),x,2,3,-5,x,2
SMILES,ATG4B inh,UHRF1 binding,MBD2 inh,LEDGF integ inh,CSN inh,rCAG binder
Cc1ccc(F)cc1NC(=O)COC(=O)c1ccc2ncsc2c1,-4,0,-1,3,3,2
O=C(NNS(=O)(=O)c1ccccc1[N+](=O)[O-])c1ccccc1Cl,-2,-1,-5,-3,3,2
CCCCn1c(N)c(N(CCOC)C(=O)c2ccc(C)o2)c(=O)[nH]c1=O,2,22*,3,0,2,0
CCC(=O)Nc1cccc(NC(=S)NC(=O)c2ccccc2Cl)c1,1,4,-1,4,-3,3
COc1ccccc1Cc1c(C(C)(C)C)nc2ccc(C)cn12,x,23*,2,-2,-2,1
O=C1NCCN(CC2CCN(CCc3ccc(Cl)c(Cl)c3)CC2)C1=O,x,24*,11,8,1,1
CCN(CC)S(=O)(=O)c1ccc(NC(=S)Nc2ccccc2)cc1,-4,1,-5,1,-2,6
COc1ccc(NC(=O)COC(=O)CCc2ccc(S(=O)(=O)N3CCOCC3)cc2)cc1Cl,-4,95*,5,-3,5,5
CC(=O)Nc1ccc(S(=O)(=O)NCCSc2ccccn2)cc1,5,21*,5,0,0,-2
CC(C)COc1ccc(C(=O)N/N=C/c2ccoc2)cc1,4,30*,-2,0,6,0
c1coc(-c2cnc3ccccc3n2)c1,x,-8,-6,4,-5,12
Cc1cc(OC(=O)c2c(C)cc(OC(=O)c3c(C)cc(O)cc3O)cc2O)cc(O)c1C(=O)O,9,5,7,-2,6,69*
Cc1cc([N+](=O)[O-])nn1CCCC(=O)Nc1ccc2c(c1)OCO2,0,1,3,-6,1,-3
COC(=O)C1CN(Cc2ccccc2)CCS(=O)(=O)N1Cc1cn(Cc2ccc(C)cc2)nn1 (stereo unspecified),x,10,2,4,x,-1
CCCN1C(=O)/C(=C/c2c(NCCCOCC)nc3c(C)cccn3c2=O)SC1=S,1,0,-1,-1,38*,-4
Cc1ccc(NC(=O)/C(=C\c2cccnc2)NC(=O)c2ccccc2)cc1,1,21*,7,-2,0,0
Cc1ccc(CN2CCCCC(NC(=O)c3ccc(Br)cc3)C2=O)cc1 (stereo unspecified),x,0,-5,2,x,1
Cc1noc(NS(=O)(=O)c2ccc(NC(=O)C(C)(C)C)cc2)c1C,-1,-2,-1,-3,-4,2
COc1cccc2cc(-c3nnc(-c4ccccc4)o3)c(=O)oc12,-14,21*,2,1,-5,4
